In ChEMBL document CHEMBL5058577, “EUbOPEN Chemogenomics Library 2 (Multiplex)” (2022):

System: HEK-293T
Assay: Multiplex assay against HEK293T
Type: toxicity, cell-based
Conditions: human
In short: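 Imaging took place on a CQ1 microscope at 37°C and 5% CO2 once compound had been added to live cells stained at seeding with Hoechst33342, BioTracker Green Microtubule Cytoskeleton Dye, MitoTracker Red and Annexin V Alexa Fluor 680. CellPathfinder machine-learning gating classed cells as Hoechst high-intensity objects or normal cells, classed normal cells as having healthy, pyknosed or fragmented nuclei, and classed pyknosed cells as mitotic or apoptotic. Tubulin, mitochondrial-mass and membrane-permeability phenotypes are per cents of the healthy-nucleus cells.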

[1] = 12 h, 1 µM, compound concentration 1 uM, replicate 1
[2] = 12 h, 1 µM, compound concentration 1 uM, replicate 2
[3] = 12 h, 10 µM, compound concentration 10 uM, replicate 1
[4] = 12 h, 10 µM, compound concentration 10 uM, replicate 2
[5] = 24 h, 1 µM, compound concentration 1 uM, replicate 1
[6] = 24 h, 1 µM, compound concentration 1 uM, replicate 2
[7] = 24 h, 10 µM, compound concentration 10 uM, replicate 1
[8] = 24 h, 10 µM, compound concentration 10 uM, replicate 2
[9] = 48 h, 1 µM, compound concentration 1 uM, replicate 1
[10] = 48 h, 1 µM, compound concentration 1 uM, replicate 2
[11] = 48 h, 10 µM, compound concentration 10 uM, replicate 1
[12] = 48 h, 10 µM, compound concentration 10 uM, replicate 2

C[C@H](NC(=O)CNC(=O)c1cccc(Cl)c1)c1ccccc1
Population Apoptotic (%) [1]: 33%
Population Fragmented Nuclei (%) [1]: 5%
Population Healthy Nuclei (%) [1]: 79%
Population Hoechst High Intensity Objects (%) [1]: 8%
Population Membrane Permeable-Phenotype (%) [1]: 0%
Population Mitochondria Different-Phenotype (%) [1]: 39%
Population Mitotic Cells (%) [1]: 66%
Population Normal (%) [1]: 91%
Population Pyknosed Nuclei (%) [1]: 15%
Population Tubulin-Different-Phenotype (%) [1]: 29%
Total Cell Count [1]: 449
Population Apoptotic (%) [2]: 48%
Population Fragmented Nuclei (%) [2]: 6%
Population Healthy Nuclei (%) [2]: 84%
Population Hoechst High Intensity Objects (%) [2]: 4%
Population Mitochondria Different-Phenotype (%) [2]: 52%
Population Mitotic Cells (%) [2]: 51%
Population Normal (%) [2]: 95%
Population Pyknosed Nuclei (%) [2]: 9%
Population Tubulin-Different-Phenotype (%) [2]: 17%
Total Cell Count [2]: 384
Population Apoptotic (%) [3]: 41%
Population Fragmented Nuclei (%) [3]: 6%
Population Healthy Nuclei (%) [3]: 76%
Population Hoechst High Intensity Objects (%) [3]: 7%
Population Membrane Permeable-Phenotype (%) [3]: 0%
Population Mitochondria Different-Phenotype (%) [3]: 54%
Population Mitotic Cells (%) [3]: 58%
Population Normal (%) [3]: 92%
Population Pyknosed Nuclei (%) [3]: 17%
Population Tubulin-Different-Phenotype (%) [3]: 39%
Total Cell Count [3]: 362
Population Apoptotic (%) [4]: 58%
Population Fragmented Nuclei (%) [4]: 7%
Population Healthy Nuclei (%) [4]: 77%
Population Hoechst High Intensity Objects (%) [4]: 13%
Population Mitochondria Different-Phenotype (%) [4]: 61%
Population Mitotic Cells (%) [4]: 41%
Population Normal (%) [4]: 86%
Population Pyknosed Nuclei (%) [4]: 15%
Population Tubulin-Different-Phenotype (%) [4]: 33%
Total Cell Count [4]: 272
Population Apoptotic (%) [5]: 23%
Population Fragmented Nuclei (%) [5]: 9%
Population Healthy Nuclei (%) [5]: 80%
Population Hoechst High Intensity Objects (%) [5]: 4%
Population Membrane Permeable-Phenotype (%) [5]: 1%
Population Mitochondria Different-Phenotype (%) [5]: 25%
Population Mitotic Cells (%) [5]: 76%
Population Normal (%) [5]: 95%
Population Pyknosed Nuclei (%) [5]: 10%
Population Tubulin-Different-Phenotype (%) [5]: 15%
Total Cell Count [5]: 646
Population Apoptotic (%) [6]: 45%
Population Fragmented Nuclei (%) [6]: 7%
Population Healthy Nuclei (%) [6]: 84%
Population Hoechst High Intensity Objects (%) [6]: 2%
Population Membrane Permeable-Phenotype (%) [6]: 0%
Population Mitochondria Different-Phenotype (%) [6]: 32%
Population Mitotic Cells (%) [6]: 54%
Population Normal (%) [6]: 97%
Population Pyknosed Nuclei (%) [6]: 7%
Population Tubulin-Different-Phenotype (%) [6]: 9%
Total Cell Count [6]: 476
Population Apoptotic (%) [7]: 43%
Population Fragmented Nuclei (%) [7]: 9%
Population Healthy Nuclei (%) [7]: 77%
Population Hoechst High Intensity Objects (%) [7]: 4%
Population Membrane Permeable-Phenotype (%) [7]: 0%
Population Mitochondria Different-Phenotype (%) [7]: 39%
Population Mitotic Cells (%) [7]: 56%
Population Normal (%) [7]: 95%
Population Pyknosed Nuclei (%) [7]: 12%
Population Tubulin-Different-Phenotype (%) [7]: 25%
Total Cell Count [7]: 505
Population Apoptotic (%) [8]: 58%
Population Fragmented Nuclei (%) [8]: 10%
Population Healthy Nuclei (%) [8]: 78%
Population Hoechst High Intensity Objects (%) [8]: 9%
Population Mitochondria Different-Phenotype (%) [8]: 49%
Population Mitotic Cells (%) [8]: 41%
Population Normal (%) [8]: 90%
Population Pyknosed Nuclei (%) [8]: 11%
Population Tubulin-Different-Phenotype (%) [8]: 19%
Total Cell Count [8]: 303
Population Apoptotic (%) [9]: 19%
Population Fragmented Nuclei (%) [9]: 13%
Population Healthy Nuclei (%) [9]: 80%
Population Hoechst High Intensity Objects (%) [9]: 3%
Population Membrane Permeable-Phenotype (%) [9]: 0%
Population Mitochondria Different-Phenotype (%) [9]: 15%
Population Mitotic Cells (%) [9]: 80%
Population Normal (%) [9]: 96%
Population Pyknosed Nuclei (%) [9]: 5%
Population Tubulin-Different-Phenotype (%) [9]: 12%
Total Cell Count [9]: 984
Population Apoptotic (%) [10]: 30%
Population Healthy Nuclei (%) [10]: 81%
Population Hoechst High Intensity Objects (%) [10]: 2%
Population Membrane Permeable-Phenotype (%) [10]: 2%
Population Mitochondria Different-Phenotype (%) [10]: 16%
Population Mitotic Cells (%) [10]: 70%
Population Normal (%) [10]: 97%
Population Tubulin-Different-Phenotype (%) [10]: 6%
Total Cell Count [10]: 606
Population Apoptotic (%) [11]: 44%
Population Fragmented Nuclei (%) [11]: 15%
Population Healthy Nuclei (%) [11]: 77%
Population Hoechst High Intensity Objects (%) [11]: 1%
Population Membrane Permeable-Phenotype (%) [11]: 0%
Population Mitochondria Different-Phenotype (%) [11]: 26%
Population Mitotic Cells (%) [11]: 55%
Population Normal (%) [11]: 98%
Population Pyknosed Nuclei (%) [11]: 7%
Population Tubulin-Different-Phenotype (%) [11]: 18%
Total Cell Count [11]: 735
Population Apoptotic (%) [12]: 35%
Population Fragmented Nuclei (%) [12]: 19%
Population Healthy Nuclei (%) [12]: 72%
Population Hoechst High Intensity Objects (%) [12]: 2%
Population Mitochondria Different-Phenotype (%) [12]: 28%
Population Mitotic Cells (%) [12]: 64%
Population Normal (%) [12]: 97%
Population Tubulin-Different-Phenotype (%) [12]: 16%
Total Cell Count [12]: 462
